# Assays:
# [1] = target: T1, Tyrosine-protein phosphatase non-receptor type 1 (Homo sapiens) (UniProt P18031); test: Inhibition of PTP1B at 100 uM
# T1 sequence (whole entry): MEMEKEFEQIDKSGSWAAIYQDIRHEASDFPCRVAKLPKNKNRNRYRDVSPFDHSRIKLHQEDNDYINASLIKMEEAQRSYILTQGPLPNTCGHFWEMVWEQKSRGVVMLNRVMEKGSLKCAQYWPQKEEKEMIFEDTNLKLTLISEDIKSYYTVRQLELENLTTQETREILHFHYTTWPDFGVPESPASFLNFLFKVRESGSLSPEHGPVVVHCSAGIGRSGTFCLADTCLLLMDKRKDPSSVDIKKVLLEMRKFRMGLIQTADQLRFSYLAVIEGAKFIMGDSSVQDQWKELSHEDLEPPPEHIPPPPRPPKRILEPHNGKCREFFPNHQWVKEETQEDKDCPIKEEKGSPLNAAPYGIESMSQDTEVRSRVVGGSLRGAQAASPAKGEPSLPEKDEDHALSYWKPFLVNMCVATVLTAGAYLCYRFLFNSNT
# Procedure, shortened: (§1)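 Test compound preincubated 10 min with enzyme in the reaction system before residual phosphatase activity was read. Substrate was 10 mM p-nitrophenylphosphate in 50 mM HEPES pH 7.0 with 1 mM each of EDTA and DTT. The reaction was stopped with 0.1 N NaOH and absorbance read at 410 nm. No-enzyme blanks run in parallel corrected for non-enzymic hydrolysis.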
# [2] = system: Rattus norvegicus; test: Antihyperglycemic activity in Streptozotocin-induced diabetic rat at 100 mg/kg; format: functional
# [3] = target: T2, Tyrosine-protein phosphatase non-receptor type 1 (Homo sapiens, UniProt P18031); test: Inhibition of PTP1B; procedure, shortened: as §1
# T2 sequence (P18031 whole entry): T1 sequence (whole entry)
Compound,inhibition [1] [%],IC50 [3] [µM],Ki [3] [µM],inhibition in vivo at 100 mg/kg [2] [%]
COc1c(-c2ccccc2)oc2c(ccc3occc32)c1=O [KARANJIN],15.8,–,–,35
COc1c(C2=NOC(n3ccnc3)C2)ccc2occc12 (stereo unspecified),14.9,–,–,–
COc1c(C2=NOC(c3ccccn3)C2)cc(OC)c2occc12 (stereo unspecified),18.4,–,–,–
COc1ccc(C2CC(c3ccc4occc4c3OC)=NO2)cc1 (stereo unspecified),49.1,150,27.5,–
COc1c(C2=NOC(c3ccccc3)C2)cc(OC)c2occc12 (stereo unspecified),80.4,76,30,–
COc1ccc(C2CC(c3cc(OC)c4occc4c3OC)=NO2)cc1 (stereo unspecified),79.6,81,32,–
COC(=O)C1C(c2ccc3occc3c2OC)=NOC1c1ccccc1 (stereo unspecified),18.5,199,72.5,–

# More lines, main results first:
inhibition [1] [%],IC50 [3] [µM],Ki [3] [µM],Compound,inhibition in vivo at 100 mg/kg [2] [%]
14.7,–,–,COc1c(C2=NOC(c3ccncc3)C2)ccc2occc12 (stereo unspecified),–
17.4,–,–,COc1c(C2=NOC(c3ccccn3)C2)ccc2occc12 (stereo unspecified),–
22.5,227,45,COc1c(C2=NOC(c3ccccc3)C2)ccc2occc12 (stereo unspecified),–
